Experimental data taken from ChEMBL document CHEMBL1148721 (J Med Chem, 2007).
pEC50, pKi: −log10 of the molar value.

Columns and labels:
[1] = Displacement of [3H]muscimol from GABAA receptor in rat brain membrane; format: cell membranes
Summary of the method: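 Native GABAA receptor affinity was measured by [3H]muscimol binding to rat brain membranes. Ki was calculated from pKi; ≥3 experiments in duplicate.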

[2] = Agonist activity at human GABA alpha-1-beta-2-gamma-2s receptor expressed in Xenopus oocytes by two electrode voltage-clamp assay; format: functional, cell-based; conditions: Oocyte
[3] = Agonist activity at human GABAC rho 1 receptor expressed in HEK293 cells by FMP assay; format: functional, cell-based; conditions: for pEC50: Homo sapiens, HEK293
[4] = Agonist activity at GABAC rho 1 receptor expressed in tsA-201 cells by FMP assay; format: functional, cell-based; conditions: Homo sapiens, tsA201; for pEC50: read-out: EC50; for EC50: read-out: Log EC50 (converted)
[5] = Agonist activity at GABAC rho 1 receptor expressed in tsA-201 cells by FMP assay relative to GABA; format: functional, Homo sapiens
Summary of the method: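 Human ρ1 (WT) transiently expressed in tsA-201 cells via Polyfect, plated on poly-D-lysine plates 16-24 h post-transfection and assayed next day. Cells loaded with membrane potential dye in HBSS + 20 mM HEPES pH 7.4, 30 min at 37 °C. Fluorescence read (ex 530/em 560 nm) before and up to 1 min after agonist addition. Rmax expressed as % of GABA maximal response; ≥3 experiments in duplicate.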

[6] = cells; format: functional, cell-based; conditions: HEK293; for pEC50: read-out: EC50
[7] = Agonist activity at human GABAC rho 1 receptor expressed in HEK293 cells by FMP assay relative to GABA; format: functional
Summary of the method: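 Stable human ρ1 HEK293 clone kept in 1 mg/mL G-418 and plated on poly-D-lysine plates for 16-24 h. Dye loading for 30 min at 37 °C in HBSS + 20 mM HEPES pH 7.4. Emission at 560 nm (excitation 530 nm) recorded before and up to 1 min after agonist. Concentration-response curves built from maximal responses; Rmax given as % of GABA; duplicates, ≥3 experiments.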

[8] = Agonist activity at GABAC rho 1 receptor S168T mutant expressed in tsA-201 cells by FMP assay; format: functional, cell-based; conditions: Homo sapiens, tsA201; for pEC50: read-out: EC50
[9] = molecular target: GABA A receptor alpha-1/beta-2/gamma-2 (Rattus norvegicus); assay: Agonist activity at GABA alpha-1-beta-2-gamma-2 receptor expressed in HEK293 cells by Whole-cell patch-clamp technique
[10] = Agonist activity at human GABAC rho 1 receptor expressed in HEK293 cells by Whole-cell patch-clamp technique relative to GABA; format: functional
Summary of the method: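 HEK293 cells cotransfected with human ρ1 plus GFP (Targefect) and recorded 20-72 h later by whole-cell patch clamp at -60 mV, 20-22 °C. Bath solution: 140 mM NaCl, HEPES, pH 7.35. Agonists applied by gravity-fed multibarrel perfusion. Hill equation fitted to obtain EC50, nH and Imax; maximal response as % of GABA; ≥5 cells.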

[11] = Agonist activity at human GABAC rho 1 receptor expressed in HEK293 cells by Whole-cell patch-clamp technique; format: functional, cell-based; conditions: for pEC50: read-out: EC50; for EC50: read-out: Log EC50 (converted)
[12] = Antagonist activity at human GABAc rho 1 receptor expressed in HEK293 cells by FMP assay; format: functional, cell-based
Summary of the method: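 Stable HEK293 line expressing human ρ1 (selected under G-418). Antagonist included with the loading dye in HBSS/20 mM HEPES pH 7.4 for 30 min at 37 °C, then agonist added. Fluorescence (ex 530/em 560 nm) read up to 1 min. Ki from inhibition curves by the Cheng-Prusoff relation using agonist concentration and EC50; duplicates, at least three experiments.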

[13] = Agonist activity at rat GABA alpha-1-T129S-beta-2-gamma-2 receptor mutant expressed in HEK293 cells by Whole-cell patch-clamp technique relative to GABA; format: functional
Summary of the method: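 Rat α1(Thr129Ser) with β2 and γ2S (1:1:2) transiently co-transfected with a GFP plasmid into HEK293 cells; whole-cell patch-clamp 20-72 h after transfection at 20-22 °C, clamp usually -60 mV, extracellular solution pH 7.35. Agonist applied by perfusion pipette. Hill-equation fit gives EC50 and Imax; maximal response as % of GABA maximum; at least five cells.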

[14] = Agonist activity at GABAC rho 1 receptor S168T mutant expressed in tsA-201 cells by FMP assay relative to GABA; format: functional, Homo sapiens
Summary of the method: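 tsA-201 cells transiently transfected with human ρ1 Ser168Thr cDNA, plated on poly-D-lysine after 16-24 h and assayed the next day. Cells loaded with membrane potential dye in HBSS/20 mM HEPES pH 7.4 for 30 min at 37 °C. Fluorescence (ex 530/em 560 nm) read up to 1 min after agonist addition. Rmax given as % of GABA maximum at the same receptor; duplicates, at least three experiments.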

Row | Compound | pKi [1] | pEC50 [3] | pEC50 [4] | EC50 [4] [µM] | pEC50 [8] | RUmax [5] [%] | RUmax [7] [%] | further results
1 | O=C(O)Cc1c[nH]c(Cl)n1 | < 4.00 | – | – | – | – | – | – | pEC50 [2]: < 3.00
2 | O=C(O)Cc1[nH]cnc1-c1ccccc1 | < 4.00 | 3.38 | 3.85 | 158 | < 2.52 | 131 | 98 | pEC50 [2]: < 3.00
3 | CC1N=C(CC(=O)O)C(c2ccccc2)=N1 (stereo unspecified) | < 4.00 | < 3.00 | – | – | – | – | – | pEC50 [2]: < 3.00
4 | O=C(O)Cc1[nH]cnc1-c1ccc(F)cc1 | < 4.00 | 3.68 | 3.48 | 316 | < 2.52 | 94 | 115 | –
5 | O=C(O)Cc1[nH]c(Cl)nc1-c1ccccc1 | < 4.00 | < 3.00 | – | – | – | – | – | –
6 | O=C(O)Cc1c[nH]c(-c2ccccc2)n1 | < 4.00 | < 3.00 | – | – | – | – | – | –
7 | CP(=O)(O)C1=CCNCC1 | – | – | – | – | – | – | – | pKi ([3]; hek293): 5.89
8 | Oc1noc2c1CCNC2 [GABOXADOL] | – | – | – | – | – | – | – | pKi [12]: 4.00; Log Ki [12]: -4
9 | NCCCC(=O)O [GAMMA-AMINOBUTYRIC ACID] | – | – | – | – | – | 100 | 100 | RUmax [13]: 100%; RUmax [14]: 100%; RUmax [10]: 100%
10 | O=C(O)Cc1c[nH]cn1 [IMIDAZOLE ACETIC ACID] | 6.19 | 4.89 | 5.26 | 5.01 | 4.00 | 37 | 32 | RUmax [13]: 39%; pEC50 [6]: 4.70; EC50 ([6]; read-out: Log EC50 (converted)): 20 µM; Log Ki [1]: -6.2; RUmax [14]: 10%; RUmax [10]: 7.5%; pEC50 [11]: 5.26; EC50 [11]: 5.5 µM
11 | O=C(O)C1=CCNCC1 [ISOGUVACINE] | – | 4.17 | – | – | – | – | 97 | –
12 | NCc1cc(O)no1 [MUSCIMOL] | – | 5.66 | 6.21 | 0.631 | 4.62 | 104 | 101 | EC50 ([8]; read-out: Log EC50 (converted)): 25.1 µM; RUmax [14]: 96%

Now from value to compound, other results behind:

Row | pKi [1] | pEC50 [3] | pEC50 [4] | EC50 [4] [µM] | pEC50 [8] | Compound | RUmax [5] [%] | RUmax [7] [%] | further results
13 | < 4.00 | < 3.00 | – | – | – | Cc1nc(CC(=O)O)c[nH]1 | – | – | –
14 | 4.17 | 4.66 | 4.96 | 10 | < 3.00 | Cc1[nH]cnc1CC(=O)O | 106 | 95 | pEC50 [6]: < 3.00; Log Ki [1]: -4.2; pEC50 [9]: < 3.00; RUmax [10]: 66%; pEC50 [11]: 4.51; EC50 [11]: 31.6 µM; pEC50 [2]: < 3.00
15 | < 4.00 | < 3.00 | – | – | – | Cc1cccc(-c2nc[nH]c2CC(=O)O)c1 | – | – | –
16 | < 4.00 | < 3.00 | – | – | – | Cc1ccccc1-c1nc[nH]c1CC(=O)O | – | – | –
17 | < 4.00 | 3.62 | 3.66 | 200 | < 2.52 | Cc1ccc(-c2nc[nH]c2CC(=O)O)cc1 | 127 | 111 | –
18 | < 4.00 | < 3.00 | – | – | – | O=C(O)Cc1[nH]cnc1I | – | – | –
